Laboratory results taken from ChEMBL document CHEMBL3351585, “Design, synthesis and biological evaluation of novel peptides with anti-cancer and drug resistance-reversing activities” (Eur J Med Chem, 2015).
pIC50: −log10 of the molar value.

Columns and labels:
[1] = Cytotoxicity against human GES-1 cells after 48 hrs by MTT assay; assay type: cell-based; details: GES1, 48 h
Method in brief: (§1)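 Cells grown in RPMI1640 with 10% heat-inactivated FBS and 1% penicillin-streptomycin at 37 °C, 5% CO2. Log-phase cells were seeded at 5 × 10^3/well 24 h before treatment, exposed to a range of peptide concentrations for 48 h, then given MTT for 4 h. Formazan was dissolved in DMSO and A490 read. Survival was computed relative to untreated wells, and IC50 taken from the survival curve.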

K562 = test: Anticancer activity against human K562 cells after 48 hrs by MTT assay; assay type: functional, cell-based; details: K562, 48 h; method in brief: as §1
[2] = Anticancer activity against human K562/ADR cells after 48 hrs by MTT assay; assay type: functional, cell-based; method in brief: as §1
[3] = Anticancer activity against human MCF7/ADR cells after 48 hrs by MTT assay; assay type: functional, cell-based; details: NCI/ADR-RES; method in brief: as §1
MCF7 [4] = test: Anticancer activity against human MCF7 cells after 48 hrs by MTT assay; assay type: functional, cell-based; details: MCF7, 48 h; method in brief: as §1
MCF7 [5] = test: Induction of cytochrome c release in human MCF7 cells incubated for 2 hrs by ELISA method (reference value: 364.2 +/- 20.5 ng); assay type: functional
MCF7 [6] = test: Induction of cytochrome c release in extracellular region of human MCF7 cells incubated for 2 hrs by ELISA method (reference value: 15.7 +/- 0.77 ng); assay type: functional
MCF7 [7] = test: Induction of cytochrome c release in mitochondria of human MCF7 cells incubated for 2 hrs by ELISA method (reference value: 347.8 +/- 14.5 ng); assay type: functional
MCF7 [8] = test: Induction of cytochrome c release in cytoplasm of human MCF7 cells incubated for 2 hrs by ELISA method (reference value: 44.1 +/- 2.7 ng); assay type: functional
[9] = Retention time of the compound by UPLC method; assay type: physicochemical
[10] = Toxicity in rabbit erythrocytes assessed as induction of hemolysis at 160 uM incubated for 1 hr by microplate reader assay; assay type: cell-based, Oryctolagus cuniculus; details: erythrocyte
Method in brief: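 Rabbit red blood cells in PBS were mixed 1:1 by volume with peptide solution and incubated 1 h at 37 °C, then spun at 1000 g for 5 min. Hemoglobin in the supernatant was read at 540 nm. PBS defined 0% hemolysis and 0.1% Triton X-100 defined 100%.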

Compound	pIC50 [1]	pIC50 (K562)	pIC50 [2]	pIC50 [3]	pIC50 (MCF7 [4])	Activity (MCF7 [5]) [ng]	Activity (MCF7 [6]) [ng]	Activity (MCF7 [7]) [ng]	Activity (MCF7 [8]) [ng]	Retention_time [9] [min]	Activity [10]
COc1cccc2c1C(=O)c1c(O)c3c(c(O)c1C2=O)C[C@@](O)(C(=O)CO)C[C@@H]3O[C@H]1C[C@H](N)[C@H](O)[C@H](C)O1 [DOXORUBICIN]	6.28	6.35	4.17	4.28	6.44	–	–	–	–	–	–
O=c1[nH]cc(F)c(=O)[nH]1 [FLUOROURACIL]	4.51	4.50	–	–	4.57	357	15.7	319.2	49.6	–	–
H-VKRFKKFFRKLKKAV-NH2	4.06	5.07	–	–	5.05	–	–	–	–	3.48	Non-toxic
H-VKRFKKFFRKLKKDV-NH2	3.92	4.35	–	–	4.70	–	–	–	–	3.38	Non-toxic
H-VKRFKKFFRKLKKEV-NH2	3.98	4.44	–	–	4.41	–	–	–	–	3.41	Non-toxic
H-VKRFKKFFRKLKKFV-NH2	4.28	5.43	–	–	5.89	–	–	–	–	3.74	Non-toxic
H-VKRFKKFFRKLKKGV-NH2	3.97	4.83	–	–	4.80	–	–	–	–	3.25	Non-toxic
